Laboratory results from ChEMBL document CHEMBL1138778, “Effects of altering the electronics of 2-methoxyestradiol on cell proliferation, on cytotoxicity in human cancer cell cultures, and on tubulin polymerization” (J Med Chem, 2004).

Columns and labels:
UACC-62 = assay: Growth inhibitory concentration required against human melanoma UACC-62 cancer cell line; format: functional
Outline: (§1)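 Screen over 10^-4 to 10^-8 M in a human cancer cell line panel. GI50 is the concentration giving 50% growth inhibition of the individual cell line.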

HCT-116 = assay: Growth inhibitory concentration against human colon cancer HCT116 cell line; format: functional; outline: as §1
MDA-MB-435 = assay: Growth inhibitory concentration required against human breast MDA-MB-435 cancer cell line; format: functional; outline: as §1
[1] = Average concentration required for 50% growth inhibition of human cancer cell line (tested); format: functional; conditions: Cancer cell lines
Outline: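 Mean graph midpoint: average of the individual cell line GI50 values across all cancer lines screened over 10^-4 to 10^-8 M. GI50 values falling outside this range were set to 10^-8 M (below) or 10^-4 M (above).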

MDA-MB-231 = assay: Inhibitory concentration against growth of MDA-MB-231 cancer cell line; format: functional, cell-based; conditions: Homo sapiens
Outline: (§2)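 MDA-MB-231 cells in DMEM/F12 (1:1) with 10% FBS, seeded at 1000 cells/well and attached overnight. Cells were exposed to compound for 48 h. Proliferation was read by BrdU-incorporation colorimetric ELISA or by cell counting, in triplicate, with experiments repeated at least twice.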

Tubulin = Tubulin (Bos taurus, UniProt Q6B856+Q862L2+Q862F3); assay: Inhibitory concentration against bovine tubulin polymerization; format: functional
Outline: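 Bovine brain tubulin, 1.2 mg/mL (12 μM), was preincubated with a range of compound concentrations and then chilled on ice. GTP was added and assembly followed by turbidity at 350 nm for 20 min at 26 °C. IC50 is the concentration halving assembly at 20 min, from at least two independent assays.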

HUVEC = assay: Inhibitory concentration required against growth of HUVEC […] cell line; format: functional, cell-based; conditions: Homo sapiens
Outline: as §2, with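 “HUVEC, used up to five passages” for “MDA-MB-231 cells”, “EGM” for “DMEM/F12 (1:1)”, “bovine brain extract and antibiotic-antimycotic,” for “10% FBS,”, “3000” for “1000”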

SN12C = assay: Growth inhibitory concentration required for against human renal SN12C cancer cell line; format: functional; outline: as §1
SF-539 = assay: Growth inhibitory concentration required against human CNS SF-539 cancer cell line; format: functional; outline: as §1
OVCAR-3 = assay: Growth inhibitory concentration required against human ovarian OVCAR-3 cancer cell line; format: functional; outline: as §1
DU-145 = assay: Growth inhibitory concentration required against human prostate DU-145 cancer cell line; format: functional; outline: as §1
HOP-62 = assay: Growth inhibitory concentration against human lung cancer HOP-62 cell line; format: functional; outline: as §1

| GI50 (HCT-116) [µM] | GI50 (MDA-MB-435) [µM] | IC50 (MDA-MB-231) [µM] | IC50 (Tubulin) [µM] | GI50 (OVCAR-3) [µM] | GI50 (DU-145) [µM] | SMILES | GI50 (UACC-62) [µM] | GI50 [1] [µM] | IC50 (HUVEC) [µM] | GI50 (SN12C) [µM] | GI50 (SF-539) [µM] | GI50 (HOP-62) [µM] |
| --- | --- | --- | --- | --- | --- | --- | --- | --- | --- | --- | --- | --- |
| 22.4 | 16.2 | 49.3 | > 40 | 15.8 | 18.2 | COc1cc2c(cc1O)CC[C@@H]1[C@@H]2CC[C@@]2(C)[C@H]1CC[C@@]2(O)C(F)(F)F | 18.2 | 19.5 | 40 | 24.5 | 19.5 |  |
| 33.1 | 7.8 | 54 | > 40 | 40.7 | 64.6 | COCc1cc2c(cc1O)CC[C@@H]1[C@@H]2CC[C@]2(C)[C@@H](O)CC[C@@H]12 | 24.5 | 38 | 28.8 | 56.2 | 33.9 | 83.2 |
| 3.5 | 1.3 | 18.4 | 4.8 | 2.8 | 5.2 | CCOc1cc2c(cc1O)CC[C@@H]1[C@@H]2CC[C@@]2(C)[C@H]1CC[C@]2(C)O | 3.74 | 4.7 | 5.7 | 4.5 | 2.8 | 5 |
| 17.8 | 12 | 47.5 | > 40 | 13.2 | 14.5 | C[C@]12CC[C@@H]3c4cc(C(F)(F)C(F)(F)F)c(O)cc4CC[C@H]3[C@@H]1CC[C@@H]2O | 13.8 | 18.6 | 25 | 16.6 | 18.2 |  |
| 0.7 | 0.19 | 7.14 | 5.6 | 0.66 | 2 | C[C@]1(O)CC[C@H]2[C@@H]3CCc4cc(O)ccc4[C@H]3CC[C@@]21C | 1.48 | 2.5 | 3.09 | 10.2 | 0.35 | 18.2 |
| 66.1 | 35.5 | 70.8 | > 40 | 43.7 | 56.2 | COc1cc2c(cc1O)CCC1[C@@H]2CC[C@@]2(C)[C@H]1CCC2(F)F (single isomer, unassigned) | 58.9 | 40.7 | 58.3 | 24.5 | 31.6 | 81.3 |
| 10.7 | 20.9 | 95.9 | > 40 | 1.9 | 13.8 | CC(=O)Oc1cc2c(cc1C(C)(F)F)[C@H]1CC[C@]3(C)[C@@H](OC(C)=O)CC[C@H]3[C@@H]1CC2 | 12.3 | 11.7 | 32.3 | 27.5 | 20 | 31.6 |
| 4.3 | 0.3 | 5.99 | 11 | 1.5 | 4.1 | CC#Cc1cc2c(cc1O)CC[C@@H]1[C@@H]2CC[C@@]2(C)[C@H]1CC[C@]2(C)O | 4 | 3.2 | 1.94 | 7.4 | 2.6 | 3.1 |
| 17 | 16.2 | 47.2 | > 40 | 14.1 | 5.1 | COc1cc2c(cc1O)CC[C@@H]1[C@@H]2CC[C@@]2(C)[C@H]1CC[C@]2(C)[C@H](O)c1ccccc1 | 13.5 | 14.5 | 21 | 14.1 | 17.8 | 18.2 |

The remaining lines, values behind:

| SMILES | GI50 (HCT-116) [µM] | GI50 (MDA-MB-435) [µM] | IC50 (MDA-MB-231) [µM] | IC50 (Tubulin) [µM] | GI50 (OVCAR-3) [µM] | GI50 (DU-145) [µM] | GI50 (UACC-62) [µM] | GI50 [1] [µM] | IC50 (HUVEC) [µM] | GI50 (SN12C) [µM] | GI50 (SF-539) [µM] | GI50 (HOP-62) [µM] |
| --- | --- | --- | --- | --- | --- | --- | --- | --- | --- | --- | --- | --- |
| C/C(COc1cc2c(cc1O)CC[C@@H]1[C@@H]2CC[C@]2(C)[C@@H](O)CC[C@@H]12)=N/O | 18.2 | 24 |  | > 40 | 20.4 | 29.5 | 15.5 | 24 |  | 27.5 | 20.9 | 23.4 |
| CCC(=O)c1cc2c(cc1O)CC[C@@H]1[C@@H]2CC[C@]2(C)[C@@H](O)CC[C@@H]12 | 9.3 | 2.4 | 15.8 | > 40 | 4 | 15.5 | 11.5 | 12 | 22.5 | 13.8 | 11.7 | 15.1 |
| C=CCc1cc2c(cc1O)CC[C@@H]1[C@@H]2CC[C@]2(C)[C@@H](O)CC[C@@H]12 | 14.1 | 15.1 | 33.4 | > 40 | 21.9 | 24 | 13.2 | 18.2 | 8.51 | 18.2 | 21.9 | 13.8 |
| CC#Cc1cc2c(cc1O)CC[C@@H]1[C@@H]2CC[C@]2(C)[C@@H](O)CC[C@@H]12 |  |  | 3.99 |  |  |  |  |  | 0.52 |  |  |  |
| COc1cc2c(cc1O)CC[C@@H]1[C@@H]2CC[C@@]2(C)[C@H]1CC[C@]2(C)O | 2.8 | 1.4 | 3.33 | > 40 | 7.1 | 12.3 | 6.3 | 10.2 | 2.4 | 7.8 | 6.9 | 15.2 |
| C[C@]12CC[C@@H]3c4cc(/C=N/C5CC5)c(O)cc4CC[C@H]3[C@@H]1CC[C@@H]2O | 12.3 | 16.2 |  | > 40 | 14.5 | 16.6 | 16.2 | 16.6 |  | 70.8 | 17 | 24 |
| C=C1CC[C@H]2[C@@H]3CCc4cc(O)c(OCC)cc4[C@H]3CC[C@]12C | 0.6 | 0.08 | 0.7 | 2.9 | 0.28 | 0.47 | 0.54 | 0.79 | 0.26 | 0.19 | 0.12 | 0.56 |
| CCOc1cc2c(cc1O)CC[C@@H]1[C@@H]2CC[C@]2(C)[C@@H](O)CC[C@@H]12 |  |  | 0.55 |  |  |  |  |  | 0.12 |  |  |  |
| CN(C)CCC/N=C/c1cc2c(cc1O)CC[C@@H]1[C@@H]2CC[C@]2(C)[C@@H](O)CC[C@@H]12 | 12.6 | 22.9 |  | > 40 | 19.5 | 20.9 | 13.8 | 20 |  | 25.7 | 18.2 | 21.4 |
| C[C@]12CC[C@@H]3c4cc(CO)c(O)cc4CC[C@H]3[C@@H]1CC[C@@H]2O | 74.1 | 24 | 99.2 | > 40 | 31.6 | 70.8 | 23.4 | 34.7 | 7.73 | 63.1 | 38 | 72.4 |
| C[C@]12CC[C@@H]3c4ccc(O)cc4CCC3[C@@H]1CCC2(F)F (single isomer, unassigned) | 14.5 | 15.8 | 54.4 | > 40 | 11 | 16.6 | 14.1 | 16.6 | 6.6 | 18.6 | 17.4 | 19.5 |
| CC(=O)c1cc2c(cc1O)CC[C@@H]1[C@@H]2CC[C@]2(C)[C@@H](O)CC[C@@H]12 |  | 4.3 | 13.6 | > 20 | 25.7 | 55 | 24.5 | 17.4 | 15.6 | 53.7 | 18.6 | 5.4 |
